From ChEMBL document CHEMBL3525991, “Metabolic transformation of antitumor acridinone C-1305 but not C-1311 via selective cellular expression of UGT1A10 increases cytotoxic response: implications for clinical use” (Drug Metab Dispos, 2013) come the findings set out here.

The target of series [1] is T1, UDP-glucuronosyltransferase 2B4 (Homo sapiens, UniProt P06133).
T1 sequence (P06133 whole entry): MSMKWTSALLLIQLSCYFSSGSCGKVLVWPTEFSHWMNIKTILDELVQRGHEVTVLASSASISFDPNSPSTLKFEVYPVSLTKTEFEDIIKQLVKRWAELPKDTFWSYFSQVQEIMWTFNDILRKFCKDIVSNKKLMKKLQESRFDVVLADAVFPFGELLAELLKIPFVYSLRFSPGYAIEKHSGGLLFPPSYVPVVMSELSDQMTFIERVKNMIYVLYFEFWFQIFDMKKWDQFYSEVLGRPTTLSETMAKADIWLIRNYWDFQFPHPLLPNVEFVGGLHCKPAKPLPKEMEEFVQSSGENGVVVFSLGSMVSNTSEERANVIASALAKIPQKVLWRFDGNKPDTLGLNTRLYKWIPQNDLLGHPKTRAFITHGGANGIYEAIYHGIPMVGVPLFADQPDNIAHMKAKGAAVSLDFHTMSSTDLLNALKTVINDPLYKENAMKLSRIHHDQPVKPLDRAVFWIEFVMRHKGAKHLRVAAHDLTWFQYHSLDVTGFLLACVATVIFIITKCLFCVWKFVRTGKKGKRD
Briefly: Drug metabolism in human KB3 cells overexpressing human UGT2B4 assessed as enzyme-mediated metabolites formation at 30 uM for 24 to 72 hrs by HPLC analysis. Type of series: ADME, cell-based. The following applies: kb3, 30 µM. In outline:
(§1)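 Untransfected KB-3, or cells electroporated 24 h earlier with UGT1A10 or UGT2B4 plasmid, grown to 80% confluence and treated with 30 μM drug for 24, 48 or 72 h. Cells plus medium collected, washed, sonicated in ice-cold 60% methanol. Reverse-phase HPLC at 1 ml/min in 50 mM ammonium formate pH 3.2, with a 15–80% methanol gradient over 25 min, then to 100%. Positive-ion ESI-MS.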

In series [2] the target is T2, UDP-glucuronosyltransferase 1A10 (Homo sapiens, UniProt Q9HAW8).
T2 sequence (Q9HAW8 whole entry): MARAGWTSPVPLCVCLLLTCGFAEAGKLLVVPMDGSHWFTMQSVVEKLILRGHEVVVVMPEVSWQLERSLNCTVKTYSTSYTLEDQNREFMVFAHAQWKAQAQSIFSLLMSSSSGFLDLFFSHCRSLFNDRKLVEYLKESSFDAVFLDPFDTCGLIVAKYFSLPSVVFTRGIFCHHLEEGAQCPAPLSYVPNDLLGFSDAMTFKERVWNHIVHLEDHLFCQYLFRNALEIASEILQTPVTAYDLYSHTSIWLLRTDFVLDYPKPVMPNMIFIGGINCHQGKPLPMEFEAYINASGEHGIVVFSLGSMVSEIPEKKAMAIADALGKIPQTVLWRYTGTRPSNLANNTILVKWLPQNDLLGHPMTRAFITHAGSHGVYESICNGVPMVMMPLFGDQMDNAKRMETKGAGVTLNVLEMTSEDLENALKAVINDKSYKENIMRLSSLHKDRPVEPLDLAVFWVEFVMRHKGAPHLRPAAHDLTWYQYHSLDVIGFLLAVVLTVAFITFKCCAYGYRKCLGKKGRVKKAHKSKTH
Briefly: Drug metabolism in human KB3 cells overexpressing human UGT1A10 assessed as enzyme-mediated metabolites formation at 30 uM for 24 to 72 hrs by HPLC analysis and electrospray ionization-mass spectrometry. Type of series: ADME, cell-based. The note with it: kb3, 30 µM. In outline:
as §1

Series [3] is described as follows: Cytotoxicity against human KB3 cells expressing human UGT2B4 assessed as decrease in cell viability after 72 hrs by MTT assay. It is filed as functional, cell-based. The following applies: KB3, 72 h. In outline:
(§2)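 KB-3 cells electroporated with 5 μg plasmid (UGT1A10-pcDNA3.1, UGT2B4-pIRES or empty pcDNA3.1), cotransfected with GFP (140 V, 250 μF). Used 24 h later at 2000/well. Next day, drug up to 10 μM in 0.1% DMSO for 72 h. MTT read at 540 nm after 4 h. Triplicates, relative to vehicle. IC50 is 50% of control absorbance.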

The target of series [4] is T2, UDP-glucuronosyltransferase 1A10. Briefly: Drug metabolism in human KB3 cells overexpressing human UGT1A10 assessed as enzyme-mediated metabolites formation at 30 uM for 24 to 72 hrs by HPLC analysis. The following applies: kb3, 30 µM. Type of series: ADME, cell-based. In outline: as §1
Series [5] in a line: Cell cycle arrest in human KB3 cells assessed as distribution at S phase at 8 uM after 24 hrs by propidium iodide staining-based FACS flow cytometric analysis. Type of series: functional. A general note: Flow cytometry measures light scatter and fluorescence of single cells or particles in a stream.
A short description of series [6]: Cell cycle arrest in human KB3 cells overexpressing human UGT1A10 assessed as accumulation of cells with 4N DNA content at 8 uM after 24 to 72 hrs by propidium iodide staining-based FACS flow cytometric analysis. It is filed as functional. In outline: (§3)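 KB-3 cells were electroporated with a UGT1A10 expression plasmid (140 V, 250 μF), co-transfected with GFP, and used 24 h later. At 80% confluence they received 8 μM or 3 μM compound, or 0.1% DMSO, for 24–72 h. Cells were fixed in ice-cold 70% ethanol, stained with PI/RNase for 30 min in the dark, and analysed by flow cytometry for DNA content; at least two experiments.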

The nature of series [7]: Cell cycle arrest in human KB3 cells assessed as distribution at G2/M phase at 8 uM after 24 hrs by propidium iodide staining-based FACS flow cytometric analysis. It is filed as functional.
Series [8] in a line: Cytotoxicity against human KB3 cells expressing pcDNA3.1 assessed as decrease in cell viability after 72 hrs by MTT assay. It is filed as functional, cell-based. The note with it: KB3, 72 h. In outline:
as §2

Series [9] can be described thus: Drug metabolism in human KB3 cells assessed as retention time at 30 uM for 24 to 72 hrs by HPLC analysis. It is filed as ADME, cell-based. The following applies: kb3, 30 µM. In outline: as §1
Series [10] can be described thus: Cell cycle arrest in human KB3 cells overexpressing human UGT1A10 assessed as distribution at subG1 DNA content at 8 uM after 24 hrs by propidium iodide staining-based FACS flow cytometric analysis (reference value: 3.4%). It is filed as functional. The following applies: in the assay text read “72 hrs” for “24 hrs”. In outline:
as §3

Series [11] can be described thus: Cell cycle arrest in human KB3 cells assessed as distribution at M phase at 8 uM after 48 to 72 hrs by propidium iodide staining-based FACS flow cytometric analysis. It is filed as functional.
Series [12] is described as follows: Cell cycle arrest in human KB3 cells assessed as distribution at G2 phase at 8 uM after 48 to 72 hrs by propidium iodide staining-based FACS flow cytometric analysis. It is filed as functional.
Series [13] in a line: Cell cycle arrest in human KB3 cells assessed as distribution at subG1 DNA content at 8 uM after 72 hrs by propidium iodide staining-based FACS flow cytometric analysis (reference value: 3.4%). Type of series: functional.
Series [14] is described as follows: Cytotoxicity against human KB3 cells assessed as decrease in cell viability after 72 hrs by MTT assay. The following applies: KB3, 72 h. Type of series: functional, cell-based. In outline: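 KB-3 (HeLa variant) cells, untransfected, in DMEM with 10% FBS at 37 °C, 5% CO2, seeded 2000/well. Next day, drug added at concentrations up to 10 μM, final 0.1% DMSO; vehicle controls. MTT read at 540 nm after 4 h, following DMSO solubilisation. Triplicate points, relative to vehicle. IC50 is the concentration giving 50% of control absorbance. Repeated independently.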

Series [15] in a line: Cell cycle arrest in human KB3 cells assessed as reduction of cells at G1 phase at 8 uM after 24 hrs by propidium iodide staining-based FACS flow cytometric analysis. It is filed as functional.
The nature of series [16]: Cytotoxicity against human KB3 cells expressing human UGT1A10 assessed as decrease in cell viability after 72 hrs by MTT assay. It is filed as functional, cell-based. The following applies: KB3, 72 h. In outline: as §2
A general note: Tetrazolium dyes change colour on reduction, which living cells bring about.

Series [17] is described as follows: Cell cycle arrest in human KB3 cells assessed as distribution at subG1 DNA content at 3 uM after 72 hrs by propidium iodide staining-based FACS flow cytometric analysis (reference value: 3.4%).
Series [18] in a line: Cell cycle arrest in human KB3 cells assessed as distribution at S phase at 3 uM after 24 hrs by propidium iodide staining-based FACS flow cytometric analysis. Type of series: functional.
Series [19] is described as follows: Cell cycle arrest in human KB3 cells overexpressing human UGT1A10 assessed as accumulation of cells with 4N DNA content at 3 uM after 24 to 72 hrs by propidium iodide staining-based FACS flow cytometric analysis. It is filed as functional. In outline: as §3
A short description of series [20]: Cell cycle arrest in human KB3 cells assessed as distribution at G2 phase at 3 uM after 24 hrs by propidium iodide staining-based FACS flow cytometric analysis. Type of series: functional.
A short description of series [21]: Cell cycle arrest in human KB3 cells assessed as distribution at M phase at 3 uM after 24 hrs by propidium iodide staining-based FACS flow cytometric analysis. It is filed as functional.
Series [22] is described as follows: Cell cycle arrest in human KB3 cells overexpressing human UGT1A10 assessed as distribution at subG1 DNA content at 3 uM after 24 hrs by propidium iodide staining-based FACS flow cytometric analysis (reference value: 3.4%). It is filed as functional. The following applies: in the assay text read “72 hrs” for “24 hrs”. In outline:
as §3

Activity calls are given as the source filed them. The calls are words filed in the database; no cut-off is given here.

For orientation: IC50 means the concentration that gives 50% inhibition. Consider `CN(C)CCCNc1ccc2nnn3c4ccc(O)cc4c(=O)c1c23.Cl`, for which the Drug metabolism entry in [1] is listed as “metabolite_not_detected”; in series [2], “metabolite_detected”; in series [4], “metabolite_detected”. The IC50 in series [3] is 261 nM; in series [8], 260 nM; in [14] it was 263 nM; in series [16] it was 180 nM. The result in [5], in series [6], in [7], in [11], in [12] and in series [15] was Active. Besides, the Retention_time in series [9] is reported as 18 min. The Activity in series [10] was determined as 37.2%; in series [13], 18.7%.

Regarding `CCN(CC)CCNc1ccc2ncn3c4ccc(O)cc4c(=O)c1c23.Cl`, the values for the Drug metabolism entry in series [1], in series [2] and in series [4] were “metabolite_not_detected”, “metabolite_detected” and “metabolite_detected”, respectively. Moreover, the Activity in [17] came to 16.9%; in series [22] it was 22.4%. For the same molecule, the IC50 turned out to be 113 nM in series [3], 102 nM in series [8], 106 nM in [14] and 131 nM in series [16]. Further, the result in series [18], in series [19], in series [20] and in series [21] was Active. Moreover, the Retention_time in series [9] amounted to 15 min.
